Assay outcomes (PubChem)
TRPC4 act: activators of mouse TRPC4 channel | HEK293 TRPC4beta/mu-opioid, Fluo4 calcium fluorescence; active compounds read high | B-score at 10 µM | actives 0.49% (n = 310,000);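 active means B-score above 5 SD of library B-scores, and initial fluorescence ratio not above library mean plus 5 SD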;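 further: positive B-score marks a calcium rise read as TRPC4 activation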
Target sequence (Q9QUQ5 whole entry, looked up): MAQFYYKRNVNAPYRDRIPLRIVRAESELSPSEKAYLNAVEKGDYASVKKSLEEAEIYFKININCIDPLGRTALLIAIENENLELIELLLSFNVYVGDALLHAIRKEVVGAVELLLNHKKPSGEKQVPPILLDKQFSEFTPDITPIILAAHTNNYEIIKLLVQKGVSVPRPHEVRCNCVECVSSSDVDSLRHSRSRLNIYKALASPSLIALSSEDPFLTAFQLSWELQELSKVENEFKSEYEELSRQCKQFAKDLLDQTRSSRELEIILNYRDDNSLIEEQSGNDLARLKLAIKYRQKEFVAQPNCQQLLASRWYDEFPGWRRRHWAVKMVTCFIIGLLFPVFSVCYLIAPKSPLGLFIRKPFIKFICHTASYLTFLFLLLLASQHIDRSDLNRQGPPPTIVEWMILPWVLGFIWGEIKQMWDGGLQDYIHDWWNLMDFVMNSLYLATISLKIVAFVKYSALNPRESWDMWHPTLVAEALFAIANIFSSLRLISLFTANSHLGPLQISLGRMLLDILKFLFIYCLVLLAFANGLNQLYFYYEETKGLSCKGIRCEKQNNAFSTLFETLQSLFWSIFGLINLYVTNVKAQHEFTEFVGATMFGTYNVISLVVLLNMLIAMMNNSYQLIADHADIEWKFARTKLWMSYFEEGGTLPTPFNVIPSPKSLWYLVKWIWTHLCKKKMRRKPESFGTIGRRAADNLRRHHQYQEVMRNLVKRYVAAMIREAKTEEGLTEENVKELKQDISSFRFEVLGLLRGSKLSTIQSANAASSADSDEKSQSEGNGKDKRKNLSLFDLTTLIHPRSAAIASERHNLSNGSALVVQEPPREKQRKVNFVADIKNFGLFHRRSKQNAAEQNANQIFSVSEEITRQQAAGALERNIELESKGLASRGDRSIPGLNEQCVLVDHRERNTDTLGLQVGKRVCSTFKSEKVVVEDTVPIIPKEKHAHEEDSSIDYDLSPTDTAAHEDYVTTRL
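Assay system: HEK293 stable line with TRPC4beta plus mu-opioid receptor. Times: dye 45 min RT, read 110 s. Measured by: kinetic Fluo4 calcium fluorescence. Measure: B score of integrated ratio. Controls: assay buffer as low control, maximal DAMGO as high control.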
TRPC6 inhibitor: inhibitors of mouse TRPC6 channel; AID 2553; HEK293-TRPC6, membrane potential dye, ACh-evoked depolarization; active compounds read low; actives 1.1% (n = 310,000); B-score at 10 µM;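 active means B-score under library mean minus 3 SD, initial fluorescence not abnormally high, positive integrated signal ratio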;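 further: B-score derived from integrated fluorescence ratio over the kinetic read; more negative B-score means stronger inhibition of depolarization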
TRPC4 inh: TRPC4 (mouse) channel inhibition; Q9QUQ5; B-score at 10 µM; HEK293 TRPC4beta/mu-opioid, DAMGO-evoked Fluo4 calcium flux; active compounds read low; actives 0.39% (n = 300,000); AID 2247;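 active means B-score over 3 SD under the library average, no early fluorescence shift, positive overall ratio signal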
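System: stable TRPC4beta/mu-opioid receptor HEK293 cells; Dosing: single-point compound dosing; Measured by: Fluo4 Ca2+ flux fluorescence; Read-out basis: per-well B score of integrated baseline-normalized Fluo4 ratio.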
TRPC4 PAM: TRPC4 (mouse) allosteric potentiation. Q9QUQ5. actives 0.42% (n = 310,000). B-score at 10 µM. HEK293 TRPC4beta/mu-opioid, DAMGO EC20, Fluo-4 Ca2+ flux; active compounds read high;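 active means B-score of calcium response area above 5 SD of library B-scores, with initial fluorescence ratio within 5 SD of library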
TRPC6 act: mouse TRPC6 channel activation; actives 0.13% (n = 310,000); B-score at 10 µM; AID 2550; Q61143; HEK293-TRPC6 membrane potential dye fluorescence; active compounds read high;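 active means B-score of the integrated fluorescence ratio above library mean plus 3 SD, and starting fluorescence ratio within library mean plus 5 SD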;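 further: higher score means more depolarization so channel activation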
TRPC4 spec 2: second selectivity test of TRPC6 inhibitors: effect on mouse TRPC4; shares compounds with TRPC6 inhibitor; HEK293 TRPC4/MOR, membrane potential dye fluorescence; channel activated by saturating DAMGO dose; inhibition, % at 10 µM; actives 42% (n = 920);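 active means compounds whose fluorescence signal differed from control wells by over 3 SD, either direction, in both duplicate plates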
TRPC4 spec: tests whether TRPC6 inhibitors also affect mouse TRPC4 | AID 2777 | shares compounds with TRPC6 inhibitor | HEK293 TRPC4/mu-opioid, membrane potential fluorescence | actives 61% (n = 920) | activity change, negative = inhibition, % at 10 µM;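 active means rise or fall in signal beyond 3 SD of buffer-only wells in both replicate plates, either sign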;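 further: integrated kinetic ratio of fluorescence range over baseline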
HEK293 MPD ctr 2-1: second counter-screen for TRPC6 inhibitors: parental HEK293 cells. shares compounds with TRPC6 inhibitor. parental HEK293 membrane potential dye fluorescence; maximal acetylcholine challenge after compound addition. signal change vs control, % at 10 µM. actives 31% (n = 920). AID 2779;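 active means membrane potential signal moving either way by over 3 SD of the maximum-effect control, in both duplicate plates, meaning non-specific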
HEK293 MPD ctr-1: checks TRPC6 inhibitor effects in parental HEK293 cells; membrane potential signal change, % at 10 µM; AID 2780; shares compounds with TRPC6 inhibitor; parental HEK293 membrane potential dye fluorescence; actives 60% (n = 920);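 active means membrane potential signal shifting up or down by more than 3 SD of buffer-only wells, on both duplicate plates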
HEK293 MPD ctr-2: counter-screen for TRPC6 modulators: effect in parental HEK293 cells | AID 488924 | actives 51% (n = 2,400) | shares compounds with TRPC6 inhibitor | membrane potential signal change, % at 10 µM | membrane potential dye fluorescence;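 active means membrane potential signal moves up or down beyond 5 SD from buffer-only wells, on both duplicate plates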
HEK293 MPD ctr 2-2: second check of TRPC6 modulator effects in parental HEK293 cells; AID 488926; inhibition, % at 10 µM; actives 14% (n = 2,400); membrane potential dye fluorescence; after compound, maximal acetylcholine stimulation; shares compounds with TRPC6 inhibitor;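 active means membrane potential signal drops by more than 5 SD from the mean control signal, in both duplicate plates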
TRPC4 ctr mod: selectivity of TRPC6 modulators against mouse TRPC4. actives 69% (n = 2,400). HEK293 TRPC4/mu-opioid, membrane potential fluorescence. shares compounds with TRPC6 inhibitor. percent change from control (negative = decrease, positive = increase), % at 10 µM. AID 488927;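 active means membrane potential signal moved up or down beyond 5 SD of buffer control wells, in both duplicate plates, actives on both sides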
TRPC4 ctr inh 2: second selectivity test of TRPC6 modulators against mouse TRPC4. inhibition, % at 10 µM. HEK293 TRPC4/mu-opioid, membrane potential dye fluorescence; stimulated with maximal-effect DAMGO. shares compounds with TRPC6 inhibitor. AID 488928. actives 55% (n = 2,400);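 active means drop in membrane potential signal beyond 5 SD of the control wells in both duplicate plates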;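 further: TRPC4 counter screen for TRPC6 hits run under conditions tuned for TRPC6 not TRPC4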
TRPC6 inh conf: confirmation of mouse TRPC6 inhibitors. shares compounds with TRPC6 inhibitor. HEK293-TRPC6, membrane potential dye, ACh-evoked depolarization. inhibition, % at 10 µM. actives 43% (n = 3,300). AID 488960;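 active means fluorescence ratio falls more than 5 SD below the full-stimulation control mean, in both duplicate runs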;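 further: integrated fluorescence ratio of peak minus minimum over baseline after agonist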
TRPC6 act conf: confirmation of mouse TRPC6 activators; AID 488961; shares compounds with TRPC6 inhibitor; HEK293-TRPC6 membrane potential dye fluorescence, FDSS; actives 11% (n = 2,800); activation, % at 10 µM;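 active means ratio signal rise beyond 5 SD above unstimulated control wells' mean, seen in both duplicate runs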
Of the large screens only hits and unclear results are named; the others gave an inactive call (follow-up assays come after a bar, where shown). Sampled rows, rich in hits. Any-hit rate of the full collection: about 2.3%.

COc1ccc(/C=N/N2CCOCC2)cc1COc1ccc(Cl)cc1	none
CCN1CCCC1CNC(=O)c1ccc(Sc2ccc(F)cc2)c([N+](=O)[O-])c1 (stereo not given)	TRPC6 inhibitor -8.2 | HEK293 MPD ctr-2 inactive | HEK293 MPD ctr 2-2 inactive | TRPC4 ctr mod inactive | TRPC4 ctr inh 2 56% | TRPC6 inh conf 52% | TRPC6 act conf inactive
N=c1sccn1CC(=O)Nc1cccc(Oc2ccccc2)c1	TRPC6 inhibitor -5.7 | HEK293 MPD ctr-2 inactive | HEK293 MPD ctr 2-2 inactive | TRPC4 ctr mod inactive | TRPC4 ctr inh 2 82% | TRPC6 inh conf 52% | TRPC6 act conf inactive
CCCc1ccc(S(=O)(=O)NCC2CCCN2CC)cc1 (stereo not given)	none
CCOc1ccc(OCC(=O)OCC(=O)N(CC(C)C)c2c(N)n(Cc3ccccc3)c(=O)[nH]c2=O)cc1	none
CC(=O)c1cccc(NC(=O)NC2CC3CCCC(C2)N3CC(C)C)c1 (stereo not given)	TRPC6 inhibitor -8.8, TRPC6 act 17 | HEK293 MPD ctr-2 inactive | HEK293 MPD ctr 2-2 inactive | TRPC4 ctr mod inactive | TRPC4 ctr inh 2 inactive | TRPC6 inh conf 46% | TRPC6 act conf 110%
O=C(c1cc2c(s1)CCCCC2)N1CCN(c2ncccn2)CC1	none
CCOC(=O)N1CCN(S(=O)(=O)c2ccc(OCC)c3ccccc23)CC1	TRPC6 inhibitor -7.8 | TRPC4 spec 2 inactive | TRPC4 spec inactive | HEK293 MPD ctr 2-1 inactive | HEK293 MPD ctr-1 inactive | TRPC6 inh conf inactive | TRPC6 act conf inactive
Cc1ccc2cc(CN(CCN3CCCC3)C(=O)Nc3ccccc3)c(=O)[nH]c2c1C	TRPC6 inhibitor -5 | HEK293 MPD ctr-2 inactive | HEK293 MPD ctr 2-2 inactive | TRPC4 ctr mod inactive | TRPC4 ctr inh 2 54% | TRPC6 inh conf 46% | TRPC6 act conf inactive
COc1cccc(C2SCC(=O)N2c2ccc(C)cc2)c1OC (stereo not given)	TRPC6 inhibitor -5.6 | HEK293 MPD ctr-2 inactive | HEK293 MPD ctr 2-2 inactive | TRPC4 ctr mod 8.0% | TRPC4 ctr inh 2 inactive | TRPC6 inh conf 66% | TRPC6 act conf inactive
CCOc1ccc(N(CC(=O)NCCc2ccc(C)cc2)S(=O)(=O)c2c(C)noc2C)cc1	none
COc1ccc(CCn2c(=N)c(C(=O)NC3CCCC3)cc3c(=O)n4ccccc4nc32)cc1OC	TRPC6 inhibitor -5.2 | HEK293 MPD ctr-2 -154% | HEK293 MPD ctr 2-2 inactive | TRPC4 ctr mod -33% | TRPC4 ctr inh 2 52% | TRPC6 inh conf 42% | TRPC6 act conf inactive
Cc1cccc(NS(=O)(=O)c2ccc(Oc3ccccc3)cc2)n1	TRPC6 inhibitor -6.3 | HEK293 MPD ctr-2 inactive | HEK293 MPD ctr 2-2 inactive | TRPC4 ctr mod 8.5% | TRPC4 ctr inh 2 inactive | TRPC6 inh conf inactive | TRPC6 act conf inactive
COc1ccc(N(Cc2ccccc2)S(=O)(=O)c2cc(C(=O)O)ccc2Cl)cc1	TRPC6 act 24.9 | HEK293 MPD ctr-2 189.5% | HEK293 MPD ctr 2-2 inactive | TRPC4 ctr mod 41.5% | TRPC4 ctr inh 2 inactive | TRPC6 inh conf inactive | TRPC6 act conf 148.5%
CSc1ccc(CN(C)CCc2ccccn2)cc1	none
O=C(NC1CCCC1)C(c1ccccc1)N(Cc1cccnc1)C(=O)Cc1cccs1 (stereo not given)	TRPC6 inhibitor -6.1 | HEK293 MPD ctr-2 194% | HEK293 MPD ctr 2-2 inactive | TRPC4 ctr mod 50% | TRPC4 ctr inh 2 inactive | TRPC6 inh conf inactive
CCOc1ccc2c(c1)-c1c(ssc1=S)C(C)(C)N2	TRPC6 inhibitor -5.3 | HEK293 MPD ctr-2 inactive | HEK293 MPD ctr 2-2 inactive | TRPC4 ctr mod -22% | TRPC4 ctr inh 2 64% | TRPC6 inh conf inactive | TRPC6 act conf inactive
COc1cc(/C=C/C(=O)c2ccc3c(c2)OCCO3)cc(Br)c1OCC(=O)N(C)C	TRPC6 act 12.9 | HEK293 MPD ctr-2 126.0% | HEK293 MPD ctr 2-2 inactive | TRPC4 ctr mod 27.0% | TRPC4 ctr inh 2 inactive | TRPC6 inh conf inactive | TRPC6 act conf 51.0%
O=C1CSC2(C(=O)N3CCCc4cccc2c43)N1c1cccc(C(F)(F)F)c1 (stereo not given)	none
Cn1c(=O)c2[nH]c(CN3CCN(Cc4ccccc4)CC3)nc2n(C)c1=O	none
C=CCN1C(=O)c2ccc(C(=O)N3CCN(S(=O)(=O)c4cccc(F)c4)CC3)cc2C1=O	none
CCN1CCN(CCNC(=O)CCCn2nc(C)c3c(C)n(-c4ccc(C)cc4)nc3c2=O)CC1	none
Cc1ccc2c(C(=O)CCl)c(C)[nH]c2c1	none
CCC(C)NC(=O)C(CCSC)NC(=O)c1ccccc1 (stereo not given)	none
CCCc1nc2c(C)cc(C)cc2c(N)c1CC	TRPC6 inhibitor -6 | HEK293 MPD ctr-2 -94% | HEK293 MPD ctr 2-2 inactive | TRPC4 ctr mod -18% | TRPC4 ctr inh 2 60% | TRPC6 inh conf inactive | TRPC6 act conf inactive
COc1cc(/C=C/C(=O)CC(=O)/C=C/c2ccc(O)c(OC)c2)ccc1O	TRPC4 act 84, TRPC6 act 75 | HEK293 MPD ctr-2 active | HEK293 MPD ctr 2-2 inactive | TRPC4 ctr mod 380% | TRPC4 ctr inh 2 inactive | TRPC6 inh conf inactive | TRPC6 act conf 524%
FC(F)(F)c1nc(N2CCCC2)ncc1-c1nnnn1-c1ccc(Cl)cc1	none
